Measurements published in publication PMC6939458 (Cancer cell, 2019).

Legend:
[1] = Maximum tolerated dose / acute toxicity in mice; assay type: in vivo; conditions: 361-treated mice
[2] = tested on: Rat1 fibroblasts (HO15.19, TGR.1); test: Cell viability, Rat1 fibroblasts; assay type: cell-based, rat; conditions: HO15.19 vs TGR.1
Outline: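 Myc-knockout HO15.19 and wild-type TGR.1 Rat-1 fibroblasts were kept in DMEM with 10% calf serum. They were seeded in 48-well plates at 1000 per well (HO15.19) or 3000 per well (TGR.1). After 2 to 7 days of treatment, viable cells were counted or MTS absorbance was read at 490 nm.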

[3] = tested on: MYC-dependent cancer cells; test: Cell viability, MYC-dependent cancer cells; assay type: cell-based; conditions: MycCaP, LNCaP, PC3, MV4–11, HL-60, P493–6, SK-N-B2; 5 days
Outline: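 Cells were seeded at 1000 to 5000 per well in 96-well plates, depending on cell type. Viable cells were counted, or MTS absorbance was read at 490 nm, 2 to 7 days after treatment. MycCaP, PC3, LNCaP and P493–6 were grown in RPMI1640, SK-N-BE(2) in F12 and MV411 in IMDM, each with 10% heat-inactivated FBS and 1% penicillin-streptomycin.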

MYC [4] = biological target: MYC (Homo sapiens, UniProt P01106, T73A); test: Western blot of MYC protein level, stability and phosphorylation in cells; assay type: cell-based; conditions: 6 μM, PC3 cells expressing Flag-MYCT58A
Chain of MYC (Homo sapiens, UniProt P01106, T73A) (P01106 16-454 T73A): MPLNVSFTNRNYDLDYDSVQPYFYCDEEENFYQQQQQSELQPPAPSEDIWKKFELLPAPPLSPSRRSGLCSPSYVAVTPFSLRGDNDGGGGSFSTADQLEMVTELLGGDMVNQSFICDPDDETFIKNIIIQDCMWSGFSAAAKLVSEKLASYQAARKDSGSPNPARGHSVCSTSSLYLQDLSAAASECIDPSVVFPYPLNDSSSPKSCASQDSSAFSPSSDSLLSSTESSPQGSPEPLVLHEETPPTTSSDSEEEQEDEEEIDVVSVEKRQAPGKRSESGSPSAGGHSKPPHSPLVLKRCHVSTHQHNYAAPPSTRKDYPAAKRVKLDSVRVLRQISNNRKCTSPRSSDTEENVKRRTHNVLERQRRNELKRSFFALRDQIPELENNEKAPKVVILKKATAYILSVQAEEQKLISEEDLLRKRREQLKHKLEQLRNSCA
Outline: (§1)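 PC3 cells, or PC3 stably expressing Flag-MYC, Flag-MYCT58A or Flag-MYCS62A (lentiviral, 1.5 μg/ml puromycin selection), were used. For stability, cells were pretreated 3 hr with compound or DMSO, then given cycloheximide and harvested at time points. MYC, pT58, pS62, GSK3β and pGSK3β S9 were detected by western blot over a time course. Band intensities were densitometrically quantified.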

MYC [5] = test: as above; assay type: cell-based, human
Outline: as §1

[6] = tested on: MYC target gene expression; test: RNA-seq and RT-qPCR gene expression; assay type: cell-based, human
Outline: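 MYCT58A cells were PC3 transduced with Flag-MYCT58A lentivirus and selected with 1.5 μg/ml puromycin. RT-qPCR used human MYC and 18S rRNA primers. For RNA-seq, PC3 cells were treated for 24 hr in triplicate and RNA was extracted after a PBS wash.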

## Cn1nc(C(F)(F)F)cc1-c1ccc(OCc2ccc(Cl)cc2)c(-c2cc(C(F)(F)F)cc(C(F)(F)F)c2)c1O [Compound 361, 6-((4-chlorobenzyl)oxy)-3-(1-methyl-3-(trifluoromethyl)-1H-pyrazol-5-yl)-3’,5’-bis(trifluoromethyl)-[1,1’-biphenyl]-2-ol]
[1]
  histopathological analysis of major organs: suppression of the splenic white pulp and hepatocyte hypertrophy
[2]
  sensitivity of Myc knockout versus wild-type fibroblasts: more resistant
[3]
  IC50s, cell viability: low micromolar
MYC [4]
  degradation of MYCT58A mutant: not readily degraded
MYC [5]
  phosphorylation of β-Catenin at S33/37/T41: did not affect
MYC [5]; 6 μM, PC3 cells
  MYC T58 and S62 phosphorylation: selectively increased T58 but not S62 phosphorylation
MYC [5]; PC3 cells
  regulatory GSK3β S9 phosphorylation: did not affect
MYC [5]; multiple cell lines expressing MYC and MYCN
  MYC, MYCN and MAX protein levels: reduction in MYC and MYCN, but not MAX, protein levels
[6]
  MYC mRNA levels: not altered
[6]; 6 μM, 24 hr, MYCT58A-expressing cells
  expression of MYC target genes CDC25A and MYB: potently suppressed
[6]; 6 μM, 24 hr, RNA-seq
  MYC target gene expression (GSEA, six gene sets): significantly down regulated in all gene sets
